One compound from ChEMBL document CHEMBL4049443, “Discovery of 2-[[2-Ethyl-6-[4-[2-(3-hydroxyazetidin-1-yl)-2-oxoethyl]piperazin-1-yl]-8-methylimidazo[1,2-a]pyridin-3-yl]methylamino]-4-(4-fluorophenyl)thiazole-5-carbonitrile (GLPG1690), a First-in-Class Autotaxin Inhibitor Undergoing Clinical Evaluation for the Treatment of Idiopathic Pulmonary …” (J Med Chem, 2017) can be followed below.

The source made the active and inactive calls. The rule behind the calls is not given here. Where only a bound is given, the exact number is not on record here.

Data set [1] addresses Cytochrome P450 3A4 (Homo sapiens, UniProt P08684). Description: Time-dependent inhibition of human liver microsomes CYP3A4. The format is ADME.
Data set [2] is described as follows: Protein binding to dog plasma. The format is ADME, cell-free, Canis lupus familiaris. The conditions noted are these: read-out: PPB.
The nature of data set [3]: Protein binding to mouse plasma. It is filed as ADME, cell-free. As to conditions: read-out: PPB.
The nature of data set [4]: Plasma clearance in mouse at 1 mg/kg, iv. The format is ADME, organism-based.
A short description of data set [5]: Plasma clearance in rat at 1 mg/kg, iv. The format is ADME, organism-based.
Data set [6] in a line: Plasma clearance in dog at 1 mg/kg, iv. It is filed as ADME, organism-based, Canis lupus familiaris. Put shortly:
(§1)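 Dog: from 1 mg/kg oral and intravenous doses. Clearance taken from the intravenous arm.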

The nature of data set [7]: Oral bioavailability in dog at 1 mg/kg. The format is ADME, organism-based, Canis lupus familiaris. The conditions noted are these: in vivo. Put shortly: as §1
The nature of data set [8]: Cmax in C57BL/6Rj mouse at 3 mg/kg administered as single dose via oral gavage up to 24 hrs by LC-MS/MS analysis. It is filed as ADME, organism-based. Set-up: dose 3 mg/kg, route oral. As to conditions: in vivo. Put shortly:
(§2)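 Female C57BL/6Rj mice, 4−5 weeks old, fasted, given one oral gavage in PEG 200/MC 0.5% (25/75 v/v) at 0.3, 1 or 3 mg/mL. Intracardiac blood under isoflurane at 1, 3, 6 and 24 h into Li-heparin; n = 3 per time point. Methanol precipitation, LC−MS/MS against an eight-level calibration curve (LLOQ 4 ng/mL).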

Data set [9] is described as follows: AUC (0 to 24 hrs) in C57BL/6Rj mouse at 3 mg/kg administered as single dose via oral gavage by LC-MS/MS analysis. It is filed as ADME, organism-based. Set-up: time < 24 hr, dose 3 mg/kg, route oral. The conditions noted are these: in vivo. Put shortly:
as §2

Data set [10] relates to Mus musculus. Description: Dose normalized AUC (0 to 24 hrs) in C57BL/6Rj mouse at 3 mg/kg administered as single dose via oral gavage by LC-MS/MS analysis. It is filed as ADME, organism-based. As to conditions: in vivo. Put shortly: as §2
The test system of data set [11] is Mus musculus. Briefly: In vivo inhibition of ATX in C57BL/6Rj mouse assessed as reduction in LPA 18:2 level in plasma at 3 mg/kg administered as single dose via oral gavage by LC-MS/MS analysis. The format is functional. Put shortly:
(§3)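 Same single-gavage mouse study (female C57BL/6Rj, PEG 200/MC 0.5% vehicle, n = 3, bled predose and at 1, 3, 6, 24 h); vehicle control group. Plasma (10 μL) precipitated with methanol containing LPA 17:0 internal standard. LPA 18:2 read by LC−MS/MS as peak-area ratio to LPA 17:0. % reduction = 100 − (LPA at time t / mean vehicle LPA at time t × 100).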

For data set [12], the system named is Mus musculus. Briefly: In vivo inhibition of ATX in C57BL/6Rj mouse assessed as reduction in LPA 18:2 level in plasma at 10 mg/kg administered as single dose via oral gavage by LC-MS/MS analysis. The format is functional. Put shortly: as §3
Data set [13] relates to Mus musculus. Description: Dose normalized Cmax in C57BL/6Rj mouse at 10 mg/kg administered as single dose via oral gavage up to 24 hrs by LC-MS/MS analysis. It is filed as ADME, organism-based. The conditions noted are these: in vivo. Put shortly:
as §2

Data set [14] is described as follows: Tmax in C57BL/6Rj mouse at 10 mg/kg administered as single dose via oral gavage up to 24 hrs by LC-MS/MS analysis. The format is ADME, organism-based. The conditions noted are these: in vivo. Put shortly: as §2
Data set [15] in a line: Apparent terminal half life in C57BL/6Rj mouse at 10 mg/kg administered as single dose via oral gavage up to 24 hrs by LC-MS/MS analysis. The format is ADME, organism-based. As to conditions: in vivo, read-out: betat1/2(app) (converted). Put shortly:
as §2

A short description of data set [16]: AUC (0 to 24 hrs) in C57BL/6Rj mouse at 30 mg/kg administered as single dose via oral gavage by LC-MS/MS analysis. Set-up: dose 30 mg/kg, time < 24 hr, route oral. As to conditions: in vivo. It is filed as ADME, organism-based. Put shortly: as §2
Data set [17] relates to Mus musculus. Briefly: Anti-fibrotic activity in BML-induced pulmonary fibrosis C57BL/6 mouse model assessed as reduction in fibrotic thickening of aveolar/bronchial walls at 10 to 30 mg/kg, po administered bid with 7.5 hrs interval between 2 doses for 21 days relative to control. It is filed as functional, organism-based. Put shortly:
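Male C57Bl/6 mice, 11 weeks at delivery, anesthetized and given intranasal bleomycin 30 μg/50 μL; PBS controls. Oral dosing twice daily, 7.5 h apart, 10 mL/kg, from challenge day for 21 days: test agent in PEG 200/0.5% MC, pirfenidone in 0.5% CMC, vehicle controls; 14−24 mice per group. Lungs stained by Mallory method, scored 1–5 (Matsuse-modified Ashcroft) as mean of 10 low-power fields; group median, Mann−Whitney.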

For data set [18], the system named is Mus musculus. Description: Time at which plasma concentration reach in vitro mouse plasma IC50 in C57BL/6Rj mouse at 3 mg/kg, po administered as single dose via gavage.
In data set [19] the test system is Mus musculus. Description: In vivo inhibition of ATX in C57BL/6Rj mouse assessed as time for maximum reduction in LPA 18:2 at 10 mg/kg administered as single dose via oral gavage by LC-MS/MS analysis. It is filed as functional. Put shortly: as §3

Chain of Cytochrome P450 3A4 (P08684 whole entry): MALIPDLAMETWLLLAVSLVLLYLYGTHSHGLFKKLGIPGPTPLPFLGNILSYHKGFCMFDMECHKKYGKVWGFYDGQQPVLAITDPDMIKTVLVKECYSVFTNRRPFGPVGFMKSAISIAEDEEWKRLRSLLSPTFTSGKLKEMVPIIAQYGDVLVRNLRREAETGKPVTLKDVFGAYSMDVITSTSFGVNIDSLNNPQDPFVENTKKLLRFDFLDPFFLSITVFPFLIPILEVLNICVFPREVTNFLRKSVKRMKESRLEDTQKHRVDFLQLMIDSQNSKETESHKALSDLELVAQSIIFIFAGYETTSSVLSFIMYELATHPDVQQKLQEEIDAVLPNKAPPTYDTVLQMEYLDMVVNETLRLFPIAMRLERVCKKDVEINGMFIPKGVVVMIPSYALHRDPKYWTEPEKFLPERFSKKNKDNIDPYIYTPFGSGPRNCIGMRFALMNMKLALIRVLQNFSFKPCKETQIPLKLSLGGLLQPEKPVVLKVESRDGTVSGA

What is called clearance is the rate of elimination divided by the concentration. For orientation: bioavailability means dose-corrected exposure relative to a reference, in per cent. A lower bioavailability goes with poor availability. A word on the Cmax: it is the highest concentration seen after dosing. By AUC(0-t) is commonly meant the area under the concentration-time curve up to a stated or last time point. Lower therefore signals less exposure. One may read the inhibition in vivo as the percentage by which the read-out fell short of the control. In general, Tmax refers to the time at which the peak concentration occurs. Turning to `CCc1nc2c(C)cc(N3CCN(CC(=O)N4CC(O)C4)CC3)cn2c1N(C)c1nc(-c2ccc(F)cc2)c(C#N)s1` [ZIRITAXESTAT], the TDI entry in data set [1] was “Not Active”. For the same compound, the fraction unbound in [2] and in data set [3] was < 0.01 throughout. Besides, the clearance in data set [4] was 3.83 mL/min/kg; in data set [5] it was 11.5 mL/min/kg; in data set [6], 2 mL/min/kg. The bioavailability in data set [7] came to 63%. Further, in data set [8], the peak level (Cmax) was 1080 ng/mL. Also, the values for the AUC(0-t) at 24 h in data set [9] and in data set [16] were 5550 ng·h/mL and 101000 ng·h/mL, respectively. In data set [10], this compound had an AUC/dose of 1851 ng·h/mL/mg/kg. In addition, in [11], the inhibition in vivo at 3 mg/kg worked out at 83.6%. In addition, the inhibition in vivo at 10 mg/kg in data set [12] turned out to be 90.9%. In addition, the Cmax/dose in data set [13] is 436 ng/mL/(mg/kg). In addition, the time of peak concentration (Tmax) in data set [14] is 1 h. Also, the half-life in [15] was 2.22 h. Further, the result in data set [17] was Active. Besides, the Time amounted to 6 h in data set [18] and 3 h in [19].
